Test results taken from ChEMBL document CHEMBL1811853, “Design and evaluation of 3-aminopyrazolopyridinone kinase inhibitors inspired by the natural product indirubin” (Bioorg Med Chem, 2011).

Legend:
[1] = target: T1, Aurora kinase A (Homo sapiens) (UniProt O14965); assay: Inhibition of AurA at 30 uM by microfluidic mobility shift assay
T1 sequence (whole entry): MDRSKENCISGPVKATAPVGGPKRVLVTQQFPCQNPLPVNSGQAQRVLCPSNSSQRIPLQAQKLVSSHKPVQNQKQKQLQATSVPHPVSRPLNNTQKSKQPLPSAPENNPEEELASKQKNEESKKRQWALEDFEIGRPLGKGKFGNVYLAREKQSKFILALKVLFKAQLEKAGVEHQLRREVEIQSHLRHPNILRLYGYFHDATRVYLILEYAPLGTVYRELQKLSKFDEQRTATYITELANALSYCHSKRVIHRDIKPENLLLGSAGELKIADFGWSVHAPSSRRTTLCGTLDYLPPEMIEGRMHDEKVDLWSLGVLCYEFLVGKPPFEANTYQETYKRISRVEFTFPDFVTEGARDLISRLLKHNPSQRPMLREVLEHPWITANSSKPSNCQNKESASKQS
In short: (§1)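 Single-concentration screen, singlicate, 30 uM final (diluted from 1 mM DMSO solutions), fluorescently tagged peptide substrate appropriate to each kinase, ATP at apparent Km for each protein. Phosphorylated and unphosphorylated peptides separated electrophoretically; conversion is the phosphorylated peak area over the sum of both peaks. No-inhibitor and no-ATP controls; H89 reference on each plate.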

[2] = target: T2, Protein kinase C zeta type (Homo sapiens) (UniProt Q05513); assay: Inhibition of PKCz at 30 uM by microfluidic mobility shift assay; in short: as §1
T2 sequence (whole entry): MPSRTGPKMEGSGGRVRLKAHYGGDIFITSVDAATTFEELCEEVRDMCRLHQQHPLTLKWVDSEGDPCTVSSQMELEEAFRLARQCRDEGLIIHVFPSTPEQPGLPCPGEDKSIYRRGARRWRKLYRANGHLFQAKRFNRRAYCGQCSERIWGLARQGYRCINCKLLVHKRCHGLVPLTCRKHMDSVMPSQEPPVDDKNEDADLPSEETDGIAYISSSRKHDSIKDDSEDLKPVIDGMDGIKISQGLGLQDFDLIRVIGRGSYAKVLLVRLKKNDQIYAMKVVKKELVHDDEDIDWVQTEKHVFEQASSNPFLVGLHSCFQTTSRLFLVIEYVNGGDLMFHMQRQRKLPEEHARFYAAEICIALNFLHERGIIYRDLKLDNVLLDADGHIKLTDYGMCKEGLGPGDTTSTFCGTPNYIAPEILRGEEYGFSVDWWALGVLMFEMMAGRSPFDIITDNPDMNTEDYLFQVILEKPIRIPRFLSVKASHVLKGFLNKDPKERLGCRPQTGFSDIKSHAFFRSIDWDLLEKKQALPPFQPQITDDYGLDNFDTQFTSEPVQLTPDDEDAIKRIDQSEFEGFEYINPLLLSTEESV

[3] = target: Mitogen-activated protein kinase 3 (Homo sapiens) (UniProt P27361); assay: Inhibition of ERK1 at 30 uM by microfluidic mobility shift assay; in short: as §1
[4] = target: T3, Serine/threonine-protein kinase Chk1 (Homo sapiens) (UniProt O14757); assay: Inhibition of CHK1 at 30 uM by microfluidic mobility shift assay; in short: as §1
T3 sequence (whole entry): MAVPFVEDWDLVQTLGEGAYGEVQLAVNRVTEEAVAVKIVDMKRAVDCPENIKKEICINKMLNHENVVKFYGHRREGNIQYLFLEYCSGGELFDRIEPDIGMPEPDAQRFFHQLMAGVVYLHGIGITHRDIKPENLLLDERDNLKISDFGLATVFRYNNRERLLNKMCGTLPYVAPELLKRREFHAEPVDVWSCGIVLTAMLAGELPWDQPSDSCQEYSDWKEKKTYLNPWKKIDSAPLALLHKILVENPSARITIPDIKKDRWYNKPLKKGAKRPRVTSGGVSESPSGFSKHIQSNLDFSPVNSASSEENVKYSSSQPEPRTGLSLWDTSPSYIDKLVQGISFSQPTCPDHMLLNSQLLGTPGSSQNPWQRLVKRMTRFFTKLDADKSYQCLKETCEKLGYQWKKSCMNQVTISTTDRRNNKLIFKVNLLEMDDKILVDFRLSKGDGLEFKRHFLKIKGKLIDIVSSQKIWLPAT

[5] = target: Tyrosine-protein kinase ABL1 (Homo sapiens, UniProt P00519); assay: Inhibition of ABL at 30 uM by microfluidic mobility shift assay; in short: as §1
[6] = target: Tyrosine-protein kinase Fyn (Homo sapiens, UniProt P06241); assay: Inhibition of FYN at 30 uM by microfluidic mobility shift assay; in short: as §1
[7] = target: Serine/threonine-protein kinase Chk2 (Homo sapiens, UniProt O96017); assay: Inhibition of CHK2 at 30 uM by microfluidic mobility shift assay; in short: as §1
[8] = target: Glycogen synthase kinase-3 beta (Homo sapiens) (UniProt P49841); assay: Inhibition of GSK3B at 30 uM by microfluidic mobility shift assay; in short: as §1
[9] = Inhibition of PKA at 30 uM by microfluidic mobility shift assay; in short: as §1
[10] = target: RAC-beta serine/threonine-protein kinase (Homo sapiens) (UniProt P31751); assay: Inhibition of AKT2 at 30 uM by microfluidic mobility shift assay; in short: as §1
[11] = target: Mitogen-activated protein kinase 14 (Homo sapiens, UniProt Q16539); assay: Inhibition of p38alpha at 30 uM by microfluidic mobility shift assay; in short: as §1
[12] = target: RAC-alpha serine/threonine-protein kinase (Homo sapiens) (UniProt P31749); assay: Inhibition of AKT1 at 30 uM by microfluidic mobility shift assay; in short: as §1
[13] = target: Ribosomal protein S6 kinase alpha-5 (Homo sapiens) (UniProt O75582); assay: Inhibition of MSK1 at 30 uM by microfluidic mobility shift assay; in short: as §1
Ribosomal protein S6 kinase alpha-5 (Homo sapiens), sequence (O75582 whole entry, looked up): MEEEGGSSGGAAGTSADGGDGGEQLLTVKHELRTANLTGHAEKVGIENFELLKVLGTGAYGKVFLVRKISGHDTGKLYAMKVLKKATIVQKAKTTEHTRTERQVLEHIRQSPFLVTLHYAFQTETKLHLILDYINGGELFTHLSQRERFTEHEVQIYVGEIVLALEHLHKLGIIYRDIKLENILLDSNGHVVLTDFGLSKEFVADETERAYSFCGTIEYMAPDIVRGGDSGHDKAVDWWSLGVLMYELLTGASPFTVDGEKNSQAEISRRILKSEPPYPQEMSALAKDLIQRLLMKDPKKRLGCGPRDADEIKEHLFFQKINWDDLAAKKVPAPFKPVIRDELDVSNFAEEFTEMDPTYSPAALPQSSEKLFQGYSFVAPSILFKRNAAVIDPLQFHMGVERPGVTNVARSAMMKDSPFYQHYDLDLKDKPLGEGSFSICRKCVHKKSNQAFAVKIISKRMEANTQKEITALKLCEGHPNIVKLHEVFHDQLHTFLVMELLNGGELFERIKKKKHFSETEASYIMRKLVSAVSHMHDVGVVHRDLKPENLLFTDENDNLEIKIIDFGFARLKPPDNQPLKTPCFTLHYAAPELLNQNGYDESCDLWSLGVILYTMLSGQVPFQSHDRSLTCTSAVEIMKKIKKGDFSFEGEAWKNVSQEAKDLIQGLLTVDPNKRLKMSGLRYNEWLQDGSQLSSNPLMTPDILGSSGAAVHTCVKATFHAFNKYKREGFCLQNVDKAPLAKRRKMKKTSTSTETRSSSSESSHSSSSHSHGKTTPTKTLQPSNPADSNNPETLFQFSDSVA

Mitogen-activated protein kinase 14, sequence (Q16539 whole entry): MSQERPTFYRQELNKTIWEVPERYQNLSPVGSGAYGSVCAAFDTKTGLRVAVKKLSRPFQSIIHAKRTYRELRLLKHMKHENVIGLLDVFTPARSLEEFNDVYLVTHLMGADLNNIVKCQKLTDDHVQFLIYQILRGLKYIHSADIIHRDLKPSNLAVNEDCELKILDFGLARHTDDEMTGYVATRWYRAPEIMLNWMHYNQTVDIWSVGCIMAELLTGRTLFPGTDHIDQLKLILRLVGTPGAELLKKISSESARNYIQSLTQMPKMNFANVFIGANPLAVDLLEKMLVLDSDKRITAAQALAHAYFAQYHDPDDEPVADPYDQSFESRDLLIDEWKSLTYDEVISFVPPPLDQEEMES
Glycogen synthase kinase-3 beta (Homo sapiens), sequence (P49841 whole entry, looked up): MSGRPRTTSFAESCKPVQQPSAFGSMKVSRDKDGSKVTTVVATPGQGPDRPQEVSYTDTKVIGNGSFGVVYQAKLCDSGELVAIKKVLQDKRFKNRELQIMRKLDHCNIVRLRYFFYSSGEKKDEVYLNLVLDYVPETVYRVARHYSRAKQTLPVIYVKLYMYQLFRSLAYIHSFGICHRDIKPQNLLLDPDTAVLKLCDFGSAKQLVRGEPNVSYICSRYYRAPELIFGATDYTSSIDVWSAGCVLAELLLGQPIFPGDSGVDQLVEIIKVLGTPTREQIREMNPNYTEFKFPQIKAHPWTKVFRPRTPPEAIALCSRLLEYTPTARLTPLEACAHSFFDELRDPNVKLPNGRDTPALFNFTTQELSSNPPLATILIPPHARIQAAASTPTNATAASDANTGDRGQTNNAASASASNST
Mitogen-activated protein kinase 3 (Homo sapiens), sequence (P27361 whole entry): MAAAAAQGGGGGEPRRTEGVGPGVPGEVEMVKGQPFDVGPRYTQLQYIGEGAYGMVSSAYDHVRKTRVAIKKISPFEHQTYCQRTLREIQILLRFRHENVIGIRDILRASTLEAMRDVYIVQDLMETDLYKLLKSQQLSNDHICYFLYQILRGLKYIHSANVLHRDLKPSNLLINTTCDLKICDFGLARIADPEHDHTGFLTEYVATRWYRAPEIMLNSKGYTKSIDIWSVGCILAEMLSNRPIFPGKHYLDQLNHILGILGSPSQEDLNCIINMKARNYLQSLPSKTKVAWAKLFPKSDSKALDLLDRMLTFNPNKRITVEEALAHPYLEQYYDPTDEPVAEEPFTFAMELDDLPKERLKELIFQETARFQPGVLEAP
RAC-alpha serine/threonine-protein kinase (Homo sapiens), sequence (P31749 whole entry): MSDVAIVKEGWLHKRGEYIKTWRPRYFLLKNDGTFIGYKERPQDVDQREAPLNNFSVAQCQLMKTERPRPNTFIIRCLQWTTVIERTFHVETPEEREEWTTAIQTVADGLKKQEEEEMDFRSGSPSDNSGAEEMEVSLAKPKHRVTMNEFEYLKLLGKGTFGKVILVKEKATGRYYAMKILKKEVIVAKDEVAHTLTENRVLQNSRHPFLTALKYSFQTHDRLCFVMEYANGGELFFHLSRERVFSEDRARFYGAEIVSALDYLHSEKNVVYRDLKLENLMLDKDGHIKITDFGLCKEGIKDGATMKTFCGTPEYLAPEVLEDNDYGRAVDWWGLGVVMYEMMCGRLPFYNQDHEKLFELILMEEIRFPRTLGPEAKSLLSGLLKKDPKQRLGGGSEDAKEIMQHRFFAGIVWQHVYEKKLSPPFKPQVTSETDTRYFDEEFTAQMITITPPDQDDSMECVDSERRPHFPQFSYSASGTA
Tyrosine-protein kinase Fyn, sequence (P06241 2-537 limits assumed): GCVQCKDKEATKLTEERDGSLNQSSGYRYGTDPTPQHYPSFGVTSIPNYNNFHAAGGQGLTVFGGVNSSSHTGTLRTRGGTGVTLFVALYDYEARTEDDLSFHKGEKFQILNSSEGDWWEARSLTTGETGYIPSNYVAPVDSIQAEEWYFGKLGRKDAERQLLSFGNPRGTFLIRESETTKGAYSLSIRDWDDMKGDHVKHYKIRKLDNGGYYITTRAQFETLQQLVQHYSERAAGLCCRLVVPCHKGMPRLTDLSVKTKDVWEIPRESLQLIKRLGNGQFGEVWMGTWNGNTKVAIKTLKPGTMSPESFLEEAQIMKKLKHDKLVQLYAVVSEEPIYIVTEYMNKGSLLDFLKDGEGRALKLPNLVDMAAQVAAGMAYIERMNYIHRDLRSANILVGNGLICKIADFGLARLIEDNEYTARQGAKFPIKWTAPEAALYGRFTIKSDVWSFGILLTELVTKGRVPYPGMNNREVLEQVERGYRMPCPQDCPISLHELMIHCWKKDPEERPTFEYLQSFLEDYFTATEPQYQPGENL
RAC-beta serine/threonine-protein kinase (Homo sapiens), sequence (P31751 whole entry): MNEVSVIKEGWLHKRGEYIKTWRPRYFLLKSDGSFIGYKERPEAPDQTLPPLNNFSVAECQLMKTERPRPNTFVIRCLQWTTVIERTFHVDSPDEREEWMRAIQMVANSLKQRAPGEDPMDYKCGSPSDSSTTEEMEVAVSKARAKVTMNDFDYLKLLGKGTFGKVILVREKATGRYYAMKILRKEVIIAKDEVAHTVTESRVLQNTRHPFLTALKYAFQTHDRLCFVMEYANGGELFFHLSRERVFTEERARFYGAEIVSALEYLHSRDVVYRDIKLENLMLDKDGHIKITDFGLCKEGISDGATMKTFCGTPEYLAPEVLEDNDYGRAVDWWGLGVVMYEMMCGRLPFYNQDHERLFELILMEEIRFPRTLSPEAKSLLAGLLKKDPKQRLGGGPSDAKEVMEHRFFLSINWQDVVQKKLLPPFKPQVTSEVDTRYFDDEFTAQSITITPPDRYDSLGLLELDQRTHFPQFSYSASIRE
Tyrosine-protein kinase ABL1, sequence (P00519 whole entry): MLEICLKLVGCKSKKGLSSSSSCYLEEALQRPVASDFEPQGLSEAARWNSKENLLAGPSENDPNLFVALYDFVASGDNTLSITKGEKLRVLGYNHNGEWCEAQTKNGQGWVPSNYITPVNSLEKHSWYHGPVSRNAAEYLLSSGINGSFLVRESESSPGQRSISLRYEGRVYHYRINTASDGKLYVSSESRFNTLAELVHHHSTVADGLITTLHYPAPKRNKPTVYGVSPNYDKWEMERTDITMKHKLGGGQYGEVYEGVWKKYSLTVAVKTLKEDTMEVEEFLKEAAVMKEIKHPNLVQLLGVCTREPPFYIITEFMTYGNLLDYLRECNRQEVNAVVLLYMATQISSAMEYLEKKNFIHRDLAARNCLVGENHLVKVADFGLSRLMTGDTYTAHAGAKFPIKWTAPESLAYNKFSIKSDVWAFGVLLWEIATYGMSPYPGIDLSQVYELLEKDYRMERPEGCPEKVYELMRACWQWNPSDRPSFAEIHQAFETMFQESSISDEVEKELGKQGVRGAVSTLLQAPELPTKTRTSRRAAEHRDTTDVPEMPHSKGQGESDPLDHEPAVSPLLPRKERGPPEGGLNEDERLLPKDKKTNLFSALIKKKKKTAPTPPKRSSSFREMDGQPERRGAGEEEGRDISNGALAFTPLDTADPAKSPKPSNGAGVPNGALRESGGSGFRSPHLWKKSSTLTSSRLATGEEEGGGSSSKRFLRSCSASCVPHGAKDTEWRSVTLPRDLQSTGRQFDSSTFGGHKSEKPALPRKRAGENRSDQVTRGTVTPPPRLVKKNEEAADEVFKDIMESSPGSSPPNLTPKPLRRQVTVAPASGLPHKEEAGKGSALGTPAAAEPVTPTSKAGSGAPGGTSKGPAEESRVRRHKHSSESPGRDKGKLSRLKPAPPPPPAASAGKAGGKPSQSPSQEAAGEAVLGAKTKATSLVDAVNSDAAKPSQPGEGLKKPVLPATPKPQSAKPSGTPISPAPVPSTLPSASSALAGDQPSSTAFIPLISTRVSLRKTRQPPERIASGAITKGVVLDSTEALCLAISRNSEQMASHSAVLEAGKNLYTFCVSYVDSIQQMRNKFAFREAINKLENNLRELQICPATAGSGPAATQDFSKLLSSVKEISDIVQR

| Structure (SMILES) | inhibition [1] | inhibition [2] | inhibition [3] | inhibition [4] | inhibition [5] | inhibition [6] | inhibition [7] | inhibition [8] | inhibition [9] | inhibition [10] | inhibition [11] | inhibition [12] | inhibition [13] |
| --- | --- | --- | --- | --- | --- | --- | --- | --- | --- | --- | --- | --- | --- |
| Nc1n[nH]c2cc(-c3ccccn3)[nH]c(=O)c12 | 38% | 3% | 11% | 29% | 40% | 54% | 47% | 60% | 42% | 8% | 17% | 2% | 35% |
| COc1ccccc1-c1cc2nn(-c3ccccc3)c(N)c2c(=O)[nH]1 | 7% | 4% | 21% | 3% | 86% | 77% | 16% | 3% | 6% | 0% | 68% | 15% | 7% |
| CC(=O)Nc1nn(C)c2cc(-c3ccc(N4CCN(C)CC4)cc3)[nH]c(=O)c12 | 15% | 6% | 3% | 16% | 20% | 15% | 3% | -3% | 3% | -1% | 3% | 4% | 0% |
| COCCNc1nc(C)cc2c1c(N)nn2C | 15% | -10% | 5% | 7% | -8% | -1% | -2% | 1% | 19% | -3% | 1% | 6% | 0% |
| CN1CCN(c2ccc(-c3cc4nn(-c5ccccc5)c(N)c4c(=O)[nH]3)cc2)CC1 | 66% | 23% | 0% | 52% | 99% | 99% | 18% | 12% | 2% | 10% | 85% | 3% | 12% |
| Cn1nc(N)c2c(=O)[nH]c(-c3ccccn3)cc21 | 7% | 0% | 10% | 34% | 27% | 24% | 25% | 46% | 5% | 10% | 1% | 7% | -4% |
| CN1CCN(c2ccc(-c3cc4c(c(N)nn4C)c(=O)[nH]3)cc2)CC1 | 52% | 7% | 13% | 67% | 80% | 65% | 53% | 45% | 81% | -1% | 3% | 8% | 29% |
| CC(=O)Nc1nn(C)c2cc(-c3ccccc3)[nH]c(=O)c12 | 2% | 28% | 3% | 4% | 10% | 21% | 4% | 17% | -2% | 40% | 5% | -9% | 3% |
| Cc1nc(N)c2c(=O)[nH]c(C)cc2n1 | 3% | 3% | 4% | 9% | 18% | 8% | 5% | 52% | 2% | 2% | 2% | -2% | 0% |
| Cn1nc(N)c2c(=O)[nH]c(-c3ccccc3)cc21 | 14% | 6% | 19% | 25% | 26% | 26% | 16% | 66% | 7% | 4% | 7% | 8% | 9% |
| Nc1c2c(=O)[nH]c(-c3ccccc3)cc2nn1-c1ccccn1 | 37% | -3% | 2% | 2% | 33% | 41% | 18% | 41% | -3% | 0% | 7% | 10% | -4% |
| COc1cccc(-c2cc3[nH]nc(N)c3c(=O)[nH]2)c1 | 49% | -1% | 20% | 13% | 44% | 42% | 52% | 58% | 48% | 2% | 10% | 4% | 49% |
| COc1ccc(-c2cc3[nH]nc(N)c3c(=O)[nH]2)cc1 | 49% | 7% | 13% | 14% | 55% | 50% | 43% | 78% | 82% | 11% | 0% | 21% | 62% |
| COc1ccc(-c2c(C)[nH]c(=O)c3c(N)nn(C)c23)cc1 | 31% | 10% | 13% | 11% | 23% | 20% | 18% | 58% | 10% | 25% | -1% | 13% | 13% |
| Cn1nc2c3c(nc(-c4ccccc4)cc31)NCC(=O)N2 | 20% | 5% | 5% | 6% | 4% | 12% | 5% | 14% | 0% | 1% | 6% | 10% | 0% |
| CC(C)(C)c1cc2nn(-c3ccccc3)c(N)c2c(=O)[nH]1 | 9% | -1% | 21% | 11% | 13% | 9% | 5% | 31% | 1% | 3% | 85% | 7% | -1% |
